The source made the active and inactive calls. No cut-off for these calls is given here.
Assays:
Cytochrome P450 3A4 = Cytochrome P450 3A4 (Homo sapiens, UniProt P08684); assay: Inhibition of CYP3A4 in human liver microsomes using midazolam as substrate after 10 mins by LC/MS/MS analysis
[1] = system: Human immunodeficiency virus 1; assay: Antiviral activity against wild type HIV1 3B infected in human MT4 LTR-EGFP cells by EGFP reporter gene assay; type: functional, organism-based; settings: Human immunodeficiency virus 1, 3B
[2] = AUC (0 to infinity) in dog at 7.5 mg/kg, po; type: ADME, organism-based, Canis lupus familiaris; set-up: time infinity, dose 7.5 mg/kg, route oral; settings: plasma
Method in brief: (§1)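 Drug–drug interaction study in dogs, n = 3. The booster was given orally at 7.5 mg/kg as a PEG400 solution, 5 min before oral darunavir at 30 mg/kg. Darunavir plasma Cmax and AUC0–∞ were measured, with fold increase calculated against darunavir dosed alone.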

[3] = Cmax in dog at 7.5 mg/kg, po; type: ADME, organism-based, Canis lupus familiaris; set-up: dose 7.5 mg/kg, route oral; settings: in vivo; method in brief: as §1
Canis familiaris [4] = assay: Enhancement of darunavir AUC (0 to infinity) in dog at 7.5 mg/kg, po administered 5 mins prior to darunavir co-administration; type: ADME, organism-based, Canis lupus familiaris; set-up: dose 7.5 mg/kg, route oral; settings: in vivo
Canis familiaris [5] = assay: Enhancement of darunavir Cmax in dog at 7.5 mg/kg, po administered 5 mins prior to darunavir co-administration; type: ADME, organism-based, Canis lupus familiaris; set-up: dose 7.5 mg/kg, route oral; settings: in vivo
[6] = Absolute oral bioavailability in dog at 10 mg/kg administered as single dose; type: ADME, organism-based, Canis lupus familiaris; settings: in vivo
Method in brief: (§2)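 Single oral dose of 10 mg/kg given to rats and dogs, n = 3 per species. Plasma Cmax, Tmax, AUC0–∞ and absolute oral bioavailability were derived from the plasma profiles.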

[7] = AUC (0 to infinity) in dog at 10 mg/kg, po administered as single dose; type: ADME, organism-based, Canis lupus familiaris; set-up: time infinity, dose 10 mg/kg, route oral; settings: plasma; method in brief: as §2
[8] = Tmax in dog at 10 mg/kg, po administered as single dose; type: ADME, organism-based, Canis lupus familiaris; set-up: dose 10 mg/kg, route oral; settings: in vivo; method in brief: as §2
[9] = Cmax in dog at 10 mg/kg, po administered as single dose; type: ADME, organism-based, Canis lupus familiaris; set-up: dose 10 mg/kg, route oral; settings: in vivo; method in brief: as §2
[10] = Absolute oral bioavailability in rat at 10 mg/kg administered as single dose; type: ADME, organism-based; settings: in vivo; method in brief: as §2
[11] = AUC (0 to infinity) in rat at 10 mg/kg, po administered as single dose; type: ADME, organism-based; set-up: time infinity, dose 10 mg/kg, route oral; settings: plasma
[12] = Tmax in rat at 10 mg/kg, po administered as single dose; type: ADME, organism-based; set-up: dose 10 mg/kg, route oral; settings: in vivo; method in brief: as §2
[13] = Cmax in rat at 10 mg/kg, po administered as single dose; type: ADME, organism-based; set-up: dose 10 mg/kg, route oral; settings: in vivo; method in brief: as §2
[14] = Apparent permeability across human Caco2 cells at 10 uM at pH 7.4 after 60 mins; type: ADME, cell-based; settings: Caco-2, pH 7.4
Method in brief: (§3)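 Caco-2 monolayers were exposed to compound at 10 µM and sampled after 60 min of incubation, at pH 5.5 or pH 7.4. Apparent permeability was measured in the absorptive and secretory directions, with efflux expressed as the secretory/absorptive ratio.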

[15] = Apparent permeability across human Caco2 cells at 10 uM at pH 5.5 after 60 mins; type: ADME, cell-based; settings: Caco-2, pH 5.5; method in brief: as §3
Homo sapiens = species: Homo sapiens; assay: Inhibition of P-glycoprotein using taxol as substrate
[16] = Drug metabolism in dog hepatocytes at 2 uM after 2 hrs; type: ADME, cell-based, Canis lupus familiaris, Hepatocyte; settings: read-out: Drug metabolism
[17] = Efflux ratio of apparent permeability of the compound from basal to apical to apical to basal side of human Caco2 cells at 10 uM at pH 7.4 after 60 mins; type: ADME, cell-based; settings: Caco-2, pH 7.4
Method in brief: (§4)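 Caco-2 monolayers; test compound at 10 µM; apparent permeability measured in secretory and absorptive directions at pH 5.5 and at pH 7.4, read after 60 min incubation; transport polarity taken as P_secretory/P_absorptive.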

[18] = Efflux ratio of apparent permeability of the compound from basal to apical to apical to basal side of human Caco2 cells at 10 uM at pH 5.5 after 60 mins; type: ADME, cell-based; settings: Caco-2, pH 5.5; method in brief: as §4

Cytochrome P450 3A4, sequence (P08684 whole entry): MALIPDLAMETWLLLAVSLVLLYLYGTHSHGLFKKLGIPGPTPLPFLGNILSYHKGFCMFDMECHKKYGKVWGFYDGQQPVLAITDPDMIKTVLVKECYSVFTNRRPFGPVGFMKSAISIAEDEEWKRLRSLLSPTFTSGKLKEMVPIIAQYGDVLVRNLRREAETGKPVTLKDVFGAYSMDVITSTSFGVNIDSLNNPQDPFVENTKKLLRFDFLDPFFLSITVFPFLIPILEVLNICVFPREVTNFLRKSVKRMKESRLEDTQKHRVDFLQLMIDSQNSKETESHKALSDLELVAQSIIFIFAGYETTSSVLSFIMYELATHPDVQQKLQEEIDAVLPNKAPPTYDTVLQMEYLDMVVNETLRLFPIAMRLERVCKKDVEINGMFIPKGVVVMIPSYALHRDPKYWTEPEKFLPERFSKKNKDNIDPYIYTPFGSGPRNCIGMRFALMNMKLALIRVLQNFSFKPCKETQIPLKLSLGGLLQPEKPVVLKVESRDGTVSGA

## CC(C)CN(C[C@@H](O)[C@H](Cc1ccccc1)NC(=O)OCc1cncs1)C(=O)c1ccc2nc(N3CCOCC3)oc2c1
Cytochrome P450 3A4
  IC50: 38 nM
[1]
  EC50: > 100000 nM

## CCN(C)c1nc2ccc(C(=O)N(CCN3CCCC3)C[C@@H](O)[C@H](Cc3ccccc3)NC(=O)OCc3cncs3)cc2o1
Cytochrome P450 3A4
  IC50: 140 nM
[1]
  EC50: > 100000 nM

## CCN(C)c1nc2ccc(C(=O)N(CC(C)C)C[C@@H](O)[C@H](Cc3ccccc3)NC(=O)OCc3cncs3)cc2o1
[2]
  AUC(0-inf): 2000 ng·h/mL
[3]
  Cmax: 610 ng/mL
Canis familiaris [4]
  fold change (FC): 5
Canis familiaris [5]
  fold change (FC): 2
[6]
  bioavailability: 81%
[7]
  AUC(0-inf): 2240 ng·h/mL
[8]
  Tmax: 30 min
[9]
  Cmax: 1010 ng/mL
[10]
  bioavailability: 44%
[11]
  AUC(0-inf): 970 ng·h/mL
[12]
  Tmax: 60 min
[13]
  Cmax: 240 ng/mL
[14]
  Papp at 1 h, 10 µM: 11 ×10⁻⁶ cm/s
[15]
  Papp at 1 h, 10 µM: 10 ×10⁻⁶ cm/s
[1]
  EC50: 71000 nM

## CC(C)CN(C[C@@H](O)[C@H](Cc1ccccc1)NC(=O)OCc1cncs1)C(=O)c1ccc2nc(N)sc2c1
Homo sapiens
  inhibition: Active
[2]
  AUC(0-inf): 6480 ng·h/mL
[3]
  Cmax: 2300 ng/mL
Canis familiaris [4]
  fold change (FC): 4.7
Canis familiaris [5]
  fold change (FC): 1.8
[16]
  metabolised at 2 h, 2 µM: 12%
[6]
  bioavailability: 1.37%
[7]
  AUC(0-inf): 200 ng·h/mL
[8]
  Tmax: 60 min
[9]
  Cmax: 140 ng/mL
[10]
  bioavailability: 0.82%
[11]
  AUC(0-inf): 10 ng·h/mL
[12]
  Tmax: 30 min
[13]
  Cmax: 10 ng/mL
[17]
  efflux ratio at 1 h, 10 µM: 22
[18]
  efflux ratio at 1 h, 10 µM: 26
[14]
  Papp at 1 h, 10 µM: 1.2 ×10⁻⁶ cm/s
[15]
  Papp at 1 h, 10 µM: 0.52 ×10⁻⁶ cm/s
Cytochrome P450 3A4
  IC50: 19 nM
[1]
  EC50: 76000 nM

## CN(C[C@@H](O)[C@H](Cc1ccccc1)NC(=O)OCc1cncs1)C(=O)c1ccc2nc(N3CCCC3)oc2c1
Cytochrome P450 3A4
  IC50: 84 nM
[1]
  EC50: > 100000 nM

## CC(C)CN(C[C@@H](O)[C@H](Cc1ccccc1)NC(=O)OCc1cncs1)C(=O)c1ccc2ncsc2c1
[2]
  AUC(0-inf): 7070 ng·h/mL
[3]
  Cmax: 2100 ng/mL
Canis familiaris [4]
  fold change (FC): 4.8
Canis familiaris [5]
  fold change (FC): 2
[6]
  bioavailability: 97%
[7]
  AUC(0-inf): 2240 ng·h/mL
[8]
  Tmax: 60 min
[9]
  Cmax: 5200 ng/mL
[10]
  bioavailability: 107%
[11]
  AUC(0-inf): 7800 ng·h/mL
[12]
  Tmax: 30 min
[13]
  Cmax: 2800 ng/mL
[17]
  efflux ratio at 1 h, 10 µM: 3.6
[18]
  efflux ratio at 1 h, 10 µM: 2
[14]
  Papp at 1 h, 10 µM: 9.8 ×10⁻⁶ cm/s
[15]
  Papp at 1 h, 10 µM: 11 ×10⁻⁶ cm/s
Cytochrome P450 3A4
  IC50: 23 nM
[1]
  EC50: 95000 nM

## O=C(N[C@@H](Cc1ccccc1)[C@H](O)CN(CC1CCC(F)(F)CC1)C(=O)c1ccc2nc(N3CCCC3)oc2c1)OCc1cncs1
Cytochrome P450 3A4
  IC50: 30 nM
[1]
  EC50: 30000 nM

## C#CCN(C)c1nc2ccc(C(=O)N(CC(C)C)C[C@@H](O)[C@H](Cc3ccccc3)NC(=O)OCc3cncs3)cc2o1
Cytochrome P450 3A4
  IC50: 30 nM
[1]
  EC50: 48000 nM

## CC(C)CN(C[C@@H](O)[C@H](Cc1ccccc1)NC(=O)OCc1cncs1)C(=O)c1ccc2nc(NCCN(C)C)oc2c1
Cytochrome P450 3A4
  IC50: 200 nM
[1]
  EC50: > 100000 nM

## CCN(C)c1nc2ccc(C(=O)N(CC(C)C)CC(O)[C@H](Cc3cccnc3)NC(=O)OCc3cncs3)cc2o1 (single isomer, unassigned)
Cytochrome P450 3A4
  IC50: 69 nM
[1]
  EC50: > 100000 nM

## CCN(C)c1nc2ccc(C(=O)N(CC(C)C)C[C@@H](O)[C@H](Cc3ccccc3)NC(=O)OCc3cccnc3)cc2o1
Cytochrome P450 3A4
  IC50: 22 nM
[1]
  EC50: 48000 nM

## CCN(C[C@@H](O)[C@H](Cc1ccccc1)NC(=O)OCc1cncs1)C(=O)c1ccc2nc(N3CCCC3)oc2c1
Cytochrome P450 3A4
  IC50: 60 nM
[1]
  EC50: 69000 nM

## O=C(N[C@@H](Cc1ccccc1)[C@H](O)CN(CCN1CCCC1)C(=O)c1ccc2nc(N3CCCC3)oc2c1)OCc1cncs1
Cytochrome P450 3A4
  IC50: 130 nM
[1]
  EC50: 58000 nM

## CC(C)CN(C[C@@H](O)[C@H](Cc1cccnc1)NC(=O)OCc1cncs1)C(=O)c1ccc2ncsc2c1
Cytochrome P450 3A4
  IC50: 90 nM
[1]
  EC50: > 100000 nM

## CCN(C)c1nc2ccc(C(=O)N(CC(C)C)C[C@@H](O)[C@H](Cc3ccccc3)NC(=O)OCc3ccncc3)cc2o1
Cytochrome P450 3A4
  IC50: 200 nM
[1]
  EC50: 49000 nM

## CC(C)CN(C[C@@H](O)[C@H](Cc1ccccc1)NC(=O)OCc1cncs1)C(=O)c1ccc2nc(N3CCN(C)CC3)oc2c1
Cytochrome P450 3A4
  IC50: 92 nM
[1]
  EC50: > 100000 nM

## CC(C)(C)CN(C[C@@H](O)[C@H](Cc1ccccc1)NC(=O)OCc1cncs1)C(=O)c1ccc2nc(N3CCCC3)oc2c1
Cytochrome P450 3A4
  IC50: 27 nM
[1]
  EC50: 30000 nM

## O=C(N[C@@H](Cc1ccccc1)[C@H](O)CN(CCN1CCOCC1)C(=O)c1ccc2nc(N3CCCC3)oc2c1)OCc1cncs1
Cytochrome P450 3A4
  IC50: 120 nM
[1]
  EC50: > 100000 nM

## CCN(C)c1nc2ccc(C(=O)N(CC(C)C)C[C@@H](O)[C@H](Cc3ccc(F)cc3)NC(=O)OCc3cncs3)cc2o1
Cytochrome P450 3A4
  IC50: 23 nM
[1]
  EC50: 47000 nM

## CC(C)CN(C[C@@H](O)[C@H](Cc1ccccc1)NC(=O)OCc1cncs1)C(=O)c1ccc2nc(NC3CCN(C)CC3)oc2c1
Cytochrome P450 3A4
  IC50: 2700 nM
[1]
  EC50: > 100000 nM

## CCN(C[C@@H](O)[C@H](Cc1ccccc1)NC(=O)OCc1cncs1)C(=O)c1ccc2nc(N(C)CC)oc2c1
Cytochrome P450 3A4
  IC50: 79 nM
[1]
  EC50: > 100000 nM

From ChEMBL document CHEMBL2057069, “Benzoxazole and benzothiazole amides as novel pharmacokinetic enhancers of HIV protease inhibitors” (Bioorg Med Chem Lett, 2012)
